Assays:
L1210 = experiment: Antiproliferative activity against mouse L1210 cells after 2 days; type: functional, cell-based; settings: L1210, 48 h
Method in brief: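 Cells were seeded at 300,000–500,000 cells/mL and mixed 1:1 with compound dilutions. They were incubated at 37 °C for two days and counted with a Coulter counter. IC50 is the concentration that inhibits proliferation by 50%, given as mean ± SE from dose–response curves of at least three independent experiments.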

FM3A = experiment: Antiproliferative activity against mouse FM3A cells after 2 days; type: functional, cell-based; settings: 48 h
[1] = Inhibition of bovine brain tubulin polymerization for 20 mins by turbidimetry; set-up: species or system Bos taurus
Method in brief: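 Purified bovine brain tubulin (10 μM) preincubated with varying compound concentrations in glutamate buffer at 30 °C, cooled to 0 °C, GTP added, then warmed to 30 °C in a recording spectrophotometer.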

K562 [2] = experiment: Cell cycle arrest in human K-562 cells assessed as accumulation at G0/G1 phase at 212 nM after 24 hrs by flow cytometry; type: functional
Method in brief: (§1)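 K562 cells exposed 24 h to compound, then washed once in ice-cold PBS. Resuspended at 1 × 10⁶ per mL in hypotonic propidium iodide 50 μg/mL with 0.1% sodium citrate and 0.03% (v/v) nonidet P-40, 30 min. Fluorescence read by flow cytometry as a single-parameter histogram. Sub-G0-G1, G0-G1, S and G2-M fractions compared with untreated control.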

K562 [3] = experiment: Cell cycle arrest in human K-562 cells assessed as accumulation at S phase at 212 nM after 24 hrs by flow cytometry; type: functional; method in brief: as §1
K562 [4] = experiment: Cell cycle arrest in human K-562 cells assessed as accumulation at G2/M phase at 212 nM after 24 hrs by flow cytometry; type: functional; method in brief: as §1
K562 [5] = experiment: Cell cycle arrest in human K-562 cells assessed as accumulation at sub G0/G1 phase at 212 nM after 24 hrs by flow cytometry; type: functional; method in brief: as §1
Bos taurus = organism: Bos taurus; experiment: Displacement of [3H]colchicine from bovine brain tubulin at 1 uM
Method in brief: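 Purified bovine brain tubulin (1 μM) was incubated with 5 μM [3H]colchicine and 1 μM test compound. The read-out is percent inhibition of radiolabelled colchicine binding.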

K562 [6] = experiment: Cytotoxicity against human K-562 after 24 hrs; type: functional, cell-based; settings: K562, 24 h
K562 [7] = experiment: Cell cycle arrest in human K-562 cells assessed as accumulation at G0/G1 phase at 400 nM after 24 hrs by flow cytometry; type: functional
K562 [8] = experiment: Cell cycle arrest in human K-562 cells assessed as accumulation at S phase at 400 nM after 24 hrs by flow cytometry; type: functional
K562 [9] = experiment: Cell cycle arrest in human K-562 cells assessed as accumulation at G2/M phase at 400 nM after 24 hrs by flow cytometry; type: functional
K562 [10] = experiment: Cell cycle arrest in human K-562 cells assessed as accumulation at sub G0/G1 phase at 400 nM after 24 hrs by flow cytometry; type: functional
K562 [11] = experiment: Cell cycle arrest in human K-562 cells assessed as accumulation at S phase at 68 nM after 24 hrs by flow cytometry; type: functional
K562 [12] = experiment: Cell cycle arrest in human K-562 cells assessed as accumulation at G0/G1 phase at 68 nM after 24 hrs by flow cytometry; type: functional
K562 [13] = experiment: Cell cycle arrest in human K-562 cells assessed as accumulation at G2/M phase at 68 nM after 24 hrs by flow cytometry; type: functional
K562 [14] = experiment: Cell cycle arrest in human K-562 cells assessed as accumulation at sub G0/G1 phase at 68 nM after 24 hrs by flow cytometry; type: functional
[15] = Antiproliferative activity against human Molt4/C8 cells after 3 days; settings: MOLT-4, 72 h
K562 [16] = experiment: Cell cycle arrest in human K-562 cells assessed as accumulation at G0/G1 phase at 120 nM after 24 hrs by flow cytometry; type: functional
K562 [17] = experiment: Cell cycle arrest in human K-562 cells assessed as accumulation at S phase at 120 nM after 24 hrs by flow cytometry; type: functional
K562 [18] = experiment: Cell cycle arrest in human K-562 cells assessed as accumulation at G2/M phase at 120 nM after 24 hrs by flow cytometry; type: functional
K562 [19] = experiment: Cell cycle arrest in human K-562 cells assessed as accumulation at sub G0/G1 phase at 120 nM after 24 hrs by flow cytometry; type: functional
K562 [20] = experiment: Cell cycle arrest in human K-562 cells assessed as accumulation at G0/G1 phase at 115 nM after 24 hrs by flow cytometry; type: functional; method in brief: as §1
K562 [21] = experiment: Cell cycle arrest in human K-562 cells assessed as accumulation at S phase at 115 nM after 24 hrs by flow cytometry; type: functional; method in brief: as §1
K562 [22] = experiment: Cell cycle arrest in human K-562 cells assessed as accumulation at G2/M phase at 115 nM after 24 hrs by flow cytometry; type: functional; method in brief: as §1
K562 [23] = experiment: Cell cycle arrest in human K-562 cells assessed as accumulation at sub G0/G1 phase at 115 nM after 24 hrs by flow cytometry; type: functional; method in brief: as §1
K562 [24] = experiment: Cell cycle arrest in human K-562 cells assessed as accumulation at G0/G1 phase at 85 nM after 24 hrs by flow cytometry; type: functional
K562 [25] = experiment: Cell cycle arrest in human K-562 cells assessed as accumulation at S phase at 85 nM after 24 hrs by flow cytometry; type: functional
K562 [26] = experiment: Cell cycle arrest in human K-562 cells assessed as accumulation at G2/M phase at 85 nM after 24 hrs by flow cytometry; type: functional
K562 [27] = experiment: Cell cycle arrest in human K-562 cells assessed as accumulation at sub G0/G1 phase at 85 nM after 24 hrs by flow cytometry; type: functional

What does the source list for COc1cc(C(=O)c2oc3c(OC)cccc3c2N(C)C)cc(OC)c1OC?
IC50 (L1210): 1100 nM; IC50 (FM3A): 1200 nM

Which results are given for COc1cc(C(=O)c2oc3cccc(OC)c3c2N)cc(OC)c1OC?
IC50 (L1210): 7500 nM; IC50 (FM3A): 7900 nM

For COc1ccc2c(NC(=O)CBr)c(C(=O)c3cc(OC)c(OC)c(OC)c3)oc2c1, which IC50 (L1210) is on record?
The IC50 was 480 nM.

What about the IC50 (FM3A) of the same molecule?
Its IC50 is 560 nM.

And the IC50 [1]?
Its IC50 is 2300 nM.

And the Activity (K562 [2])?
Its Activity is 6%.

What about the Activity (K562 [3]) of the same molecule?
The Activity was 27%.

What about the Activity (K562 [4]) of the same molecule?
Its Activity is 67%.

And the Activity (K562 [5])?
The Activity was 15%.

For COc1ccc2c(N)c(C(=O)c3cc(OC)c(OC)c(OC)c3)n(C)c2c1, which IC50 [1] is on record?
The IC50 was 4600 nM.

Which IC50 [1] does the source give for COc1ccc2c(N)c(C(=O)c3cc(OC)c(OC)c(OC)c3)[nH]c2c1 here?
The IC50 was > 40000 nM.

For COc1ccc2oc(C(=O)c3cc(OC)c(OC)c(OC)c3)c(N)c2c1, which IC50 (L1210) is on record?
Its IC50 is > 10000 nM.

What about the IC50 (FM3A) of the same molecule?
The IC50 was > 10000 nM.

Which results are given for COc1ccc2c(N)c(C(=O)c3cc(OC)c(OC)c(OC)c3)sc2c1?
IC50 (L1210): 39 nM; IC50 (FM3A): 46 nM; IC50 [1]: 1300 nM; Activity (Bos taurus): 60%

With COc1ccc2c(NC(=O)CCl)c(C(=O)c3cc(OC)c(OC)c(OC)c3)oc2c1 as the molecule, how does the IC50 (L1210) read?
Its IC50 is 1100 nM.

What about the IC50 (FM3A) of the same molecule?
Its IC50 is 1100 nM.

And the IC50 [1]?
The IC50 was 2000 nM.

What about the Activity (Bos taurus) of the same molecule?
The Activity was 47%.

And the IC50 (K562 [6])?
The IC50 was 400 nM.

What about the Activity (K562 [7]) of the same molecule?
Its Activity is 23%.

And the Activity (K562 [8])?
Its Activity is 44%.

And the Activity (K562 [9])?
The Activity was 33%.

What about the Activity (K562 [10]) of the same molecule?
Its Activity is 13%.

Which IC50 (L1210) does the source give for COc1cc(C(=O)c2oc3ccccc3c2N(C)C)cc(OC)c1OC here?
Its IC50 is > 10000 nM.

What about the IC50 (FM3A) of the same molecule?
Its IC50 is 8800 nM.

Which IC50 (L1210) does the source give for COc1ccc2c(N(C)C)c(C(=O)c3cc(OC)c(OC)c(OC)c3)oc2c1 here?
Its IC50 is 65 nM.

And the IC50 (FM3A)?
The IC50 was 59 nM.

And the IC50 [1]?
Its IC50 is 900 nM.

And the Activity (Bos taurus)?
Its Activity is 76%.

What about the Activity (K562 [11]) of the same molecule?
Its Activity is 32%.

And the Activity (K562 [12])?
Its Activity is 38%.

What about the Activity (K562 [13]) of the same molecule?
Its Activity is 30%.

What about the Activity (K562 [14]) of the same molecule?
Its Activity is 13%.

What does the source list for COc1ccc2oc(C(=O)c3cc(OC)c(OC)c(OC)c3)c(N(C)C)c2c1?
IC50 (L1210): 1400 nM; IC50 (FM3A): 1200 nM

For COc1cc(C(=O)c2oc3ccccc3c2N)cc(OC)c1OC, which IC50 (L1210) is on record?
Its IC50 is > 10000 nM.

What about the IC50 (FM3A) of the same molecule?
Its IC50 is > 10000 nM.

Which IC50 (L1210) does the source give for COc1cc(C(=O)c2oc3cccc(OC)c3c2N(C)C)cc(OC)c1OC here?
The IC50 was > 10000 nM.

And the IC50 (FM3A)?
Its IC50 is > 10000 nM.

And the IC50 [15]?
Its IC50 is > 10000 nM.

Which results are given for COc1cc(C(=O)c2oc3c(OC)cccc3c2N)cc(OC)c1OC?
IC50 (L1210): > 10000 nM; IC50 (FM3A): > 10000 nM

What does the source list for COc1ccc2c(N)c(C(=O)c3cc(OC)c(OC)c(OC)c3)oc2c1?
IC50 (L1210): 430 nM; IC50 (FM3A): 280 nM; IC50 [1]: 1100 nM; Activity (Bos taurus): 73%; Activity (K562 [16]): 11%; Activity (K562 [17]): 45%; Activity (K562 [18]): 44%; Activity (K562 [19]): 15%; IC50 (K562 [6]): 120 nM

For COc1ccc2c(NC(=O)CI)c(C(=O)c3cc(OC)c(OC)c(OC)c3)oc2c1, which IC50 (L1210) is on record?
The IC50 was 170 nM.

And the IC50 (FM3A)?
Its IC50 is 260 nM.

And the IC50 [1]?
The IC50 was 1800 nM.

And the Activity (Bos taurus)?
Its Activity is 54%.

What about the Activity (K562 [20]) of the same molecule?
The Activity was 23%.

What about the Activity (K562 [21]) of the same molecule?
Its Activity is 56%.

And the Activity (K562 [22])?
Its Activity is 21%.

And the Activity (K562 [23])?
The Activity was 33%.

For COc1ccc2c(NC(C)=O)c(C(=O)c3cc(OC)c(OC)c(OC)c3)oc2c1, which IC50 (L1210) is on record?
The IC50 was 94 nM.

What about the IC50 (FM3A) of the same molecule?
Its IC50 is 100 nM.

What about the IC50 [1] of the same molecule?
The IC50 was 1600 nM.

And the Activity (Bos taurus)?
The Activity was 51%.

And the IC50 (K562 [6])?
Its IC50 is 85 nM.

And the Activity (K562 [24])?
Its Activity is 27%.

What about the Activity (K562 [25]) of the same molecule?
The Activity was 36%.

What about the Activity (K562 [26]) of the same molecule?
Its Activity is 37%.

And the Activity (K562 [27])?
The Activity was 12%.

Reference: ChEMBL document CHEMBL1144178, “Synthesis and biological evaluation of 2-(3',4',5'-trimethoxybenzoyl)-3-N,N-dimethylamino benzo[b]furan derivatives as inhibitors of tubulin polymerization” (Bioorg Med Chem, 2008)
